This is one part of a sample in which hits are shown more often than they occur.
ABCG2 inh: inhibitors of human ABCG2 transporter, ABCB1 counter-screen | IgMXP3 cells, JC-1 efflux, flow cytometry | inhibition, % at 6.6 µM | Q9UNQ0 | actives 0.1% (n = 190,000) | AID 1325;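 active means inhibition above 80%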;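 further: 0% = DMSO and 100% = nicardipine control wells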
Target sequence (Q9UNQ0 whole entry, looked up): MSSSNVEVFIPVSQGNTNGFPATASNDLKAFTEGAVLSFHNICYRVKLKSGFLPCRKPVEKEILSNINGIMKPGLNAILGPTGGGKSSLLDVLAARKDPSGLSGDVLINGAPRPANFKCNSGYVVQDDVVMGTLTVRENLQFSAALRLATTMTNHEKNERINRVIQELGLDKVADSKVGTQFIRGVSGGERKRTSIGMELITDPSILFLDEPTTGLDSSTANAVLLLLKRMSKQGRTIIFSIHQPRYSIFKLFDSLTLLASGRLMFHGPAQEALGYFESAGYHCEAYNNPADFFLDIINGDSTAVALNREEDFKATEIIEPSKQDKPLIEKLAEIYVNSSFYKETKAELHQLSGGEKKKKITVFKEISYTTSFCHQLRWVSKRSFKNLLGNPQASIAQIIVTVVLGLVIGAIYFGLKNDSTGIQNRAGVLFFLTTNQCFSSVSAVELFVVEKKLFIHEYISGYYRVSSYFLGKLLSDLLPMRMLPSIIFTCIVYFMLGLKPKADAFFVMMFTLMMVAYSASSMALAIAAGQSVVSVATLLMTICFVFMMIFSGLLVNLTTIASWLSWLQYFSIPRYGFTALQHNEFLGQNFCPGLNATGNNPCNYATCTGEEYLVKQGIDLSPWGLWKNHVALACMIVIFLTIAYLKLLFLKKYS
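Assay system – ABCG2 IgMXP3 and barcoded ABCB1 CCRF-Adr cell mix · Input – 3 million cells/mL in well · Reagent – JC-1 fluorescent substrate · Compound – single test compound dose, 6.6 µM final · Timing – 10 min exposure at 25 °C with rotation, no wash · Detection – flow cytometry of retained JC-1 fluorescence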
TRPN1 ag: activates the zebrafish TRPN1 channel; actives 0.18% (n = 220,000); activation, % at 3 µM; HEK293 zebrafish TRPN1-YFP, Fluo-8 calcium fluorescence; 100% = response to 87 µM carbachol;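 active means activation above its plate's cutoff, the mean activation of test wells on that plate plus 3 SD, cut at about 19% in these data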;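 further: 0% = DMSO alone and 100% = 87 µM carbachol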
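System: zebrafish TRPN1-YFP in HEK293 cells / Dosing: 3 µM single point / Timing: dye loading 1 h at 37 °C, then 30 min room temperature / Signal: Fluo-8 calcium fluorescence, excitation 470-495 nm, emission 515-575 nm / Read-out basis: percent activation from peak over basal fluorescence ratio, control-normalized / Control set: high carbachol 87 µM, low DMSO alone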
Calb biofilm kill: mixtures killing C. albicans biofilm; C. albicans biofilm persisters + clotrimazole, fluorescence viability; primary screen in compound mixtures of four per well; inhibition, % at 7.6 µM; actives 0.02% (n = 120,000); AID 1242;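 active means inhibition above 30.3% in the primary screen of four-compound pools, then above 30% when the compound was retested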;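 further: compounds exposed to preformed 24 h biofilms for 48 h; 0% = untreated biofilm control and 100% = clotrimazole plus chlorhexidine kill blank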
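Incubation: 24 h biofilm formation, then 48 h compound exposure, 37 °C | Material: C. albicans biofilms | Buffer or medium: RPMI/MOPS medium, pH 7.0 | Measured by: 2-h Alamar Blue fluorescence, 535/590 nm excitation/emission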
TRPML3 agonist: agonists of human TRPML3 channel | AID 1448 | actives 0.29% (n = 220,000) | activation, % at 3 µM | HEK293 TRPML3-YFP, Fluo-8 calcium fluorescence; 100% = the carbachol control signal | Q8TDD5;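 active means activation above its plate's cutoff, the mean activation of the plate's test wells plus 3 SD, cut at about 12% in these data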;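 further: 0% = DMSO only wells and 100% = carbachol wells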
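Material: HEK293 cells stably carrying human TRPML3-YFP; compound dosing: single dose, 3 µM final nominal compound, 0.3% DMSO final; incubation: 1-h 37 °C dye load, 5-s basal, 120-s post-compound reads; technique: Fluo-8 intracellular calcium fluorescence, excitation 470-495 nm, emission 515-575 nm; read-out basis: percent activation from peak-to-basal fluorescence ratio, scaled between DMSO and carbachol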
ABCB1 inh: blocks JC-1 efflux by human ABCB1 transporter. P08183. CCRF-Adr cells, flow cytometry. inhibition, % at 6.6 µM. actives 0.067% (n = 190,000). AID 1326; in the data active means inhibition above about 40%;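 further: 0% = vehicle and 100% = reference inhibitor; higher value means more JC-1 retained so stronger ABCB1 efflux block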
ROMK mod: modulators of human ROMK potassium channel; P48048; Tet-inducible ROMK, thallium flux fluorescence; actives lie on both sides; B-score at 10 µM; actives 2% (n = 130,000);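 active means signal ratio slope over the read window, or its plate-corrected B-score, at least 3 SD from the plate mean, either direction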;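 further: B-score of the F/F0 ratio slope over 7 to 12 s after thallium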
ROMK retest: confirmation of human ROMK potassium channel modulators. shares compounds with ROMK mod. ROMK thallium flux, fluorescence ratio; hits give low values. normalized thallium flux (F/F0 slope) at 10 µM. actives 54% (n = 3,000). AID 1917;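 active means Flux at 10 µM at least 3 SD below or above vehicle control mean in one or both replicates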
* marks the source's active call; other numbers are inactive results; ? = inconclusive; · = no result given.

SMILES	ABCG2 inh	TRPN1 ag	Calb biofilm kill	TRPML3 agonist	ABCB1 inh	ROMK mod	ROMK retest
CC(=O)Nc1ccc(OCCOc2ccc(/C=C3/C(=N)N4C=CSC4=NC3=O)cc2)cc1	5	3	14	0	1	4.1*	?
COc1cccc(CC2(CO)CCCN(Cc3ccc4c(c3)OCCO4)C2)c1 (centres undefined)	6	1	21	1	5	0.026	·
CCCC(=O)Nc1sc2c(c1C#N)CCCC2	2	-1	·	0	0	-0.17	·
COc1cc(OC)c(NC(C)C(=O)N2CCCC2)cc1Cl (centres undefined)	14	0	7	0	1	1.2	·
Cn1cnc([N+](=O)[O-])c1S(=O)(=O)c1ccc(Cl)cc1	-7	0	8	1	7	-4.8*	0.059*
COc1ccc(OC)c(C(=O)c2coc3ccc(OCC(=O)O)cc23)c1	5	-1	·	1	1	2.8*	0.07
O=C(COC(=O)c1ccc2ccccc2c1)NCCCc1ccccc1	13	1	14	0	0	·	·
CC(C)Cn1c(CN(C)Cc2ccccc2)nc2c1c(=O)n(C)c(=O)n2C	0	-1	·	-1	-1	·	·
O=c1[nH]c(Nc2ccccc2)cc2ccccc12	0	2	·	1	0	-3.3*	0.064*
COc1ccc(C=C2c3ccccc3C(=O)c3ccccc32)c(OC)c1	·	-1	29	1	·	2.8*	0.093
COc1ccc(OC)c(C2=NOC(C(=O)NCc3ccco3)C2)c1 (centres undefined)	1	0	·	0	0	3.5*	0.079
Clc1ccc(-c2c[n+](Cc3ccc(Cl)cc3Cl)c3n2CCCCC3)cc1	·	-2	12	-1	·	·	0.055*
CCCC(=O)Nc1ccc(C(=O)NNC(=S)NC(=O)c2ccc(Br)o2)cc1	-4	-1	15	0	-1	-0.76	·
COc1cc(/C=C(\C#N)c2nc3ccccc3[nH]2)cc(Br)c1OCc1ccccc1	0	1	12	1	0	·	·
CCOC(=O)C(=CNc1cc(C)ccc1-n1cccc1)C(=O)OCC	·	-1	9	-2	·	-0.23	·
COc1cc(/C=C(\C#N)c2nc3ccccc3[nH]2)cc(OC)c1O	4	22*	21	7	0	·	0.038*
CCCCN(C(=O)CSc1nnc(-c2ccccc2OC)n1C)c1c(N)n(Cc2ccccc2)c(=O)[nH]c1=O	19	1	16	0	0	-0.55	·
O=C(COc1ccccc1Br)NC1CCCC1	5	4	12	1	0	·	0.069*
COc1cc(CNCCN(C)C)c(Br)cc1OC1CCCC1	0	1	-1	1	0	-0.27	·
COc1cc(CNc2ncnc3c2[nH]c2ccc(C)cc23)cc(OC)c1	·	0	5	1	·	0.035	·
O=C(Nc1cccc(Br)c1)c1ccc(OC2CSC2)cc1	0	1	11	1	0	0.11	·
Cc1cccc(N=Cc2cc(Br)cc(Cl)c2O)c1	-3	-1	6	1	-1	4.1*	0.12*
O=C(CCS(=O)(=O)c1ccc(Cl)cc1)Nc1ccc(N2CCOCC2)cc1	·	1	30	1	·	·	·
COc1ccccc1C(=O)Nc1cccc(SC)c1	14	0	16	1	0	0.78	·
COc1ccc(CCn2c(-c3ccccc3)nc3c(c(=O)c4ccccc4n3C)c2=O)cc1	1	0	18	1	-2	0.89	·
SMILES	ABCG2 inh	TRPN1 ag	Calb biofilm kill	TRPML3 agonist	ABCB1 inh	ROMK mod	ROMK retest
S=C(c1ccc(-c2ccc(Br)cc2)o1)N1CCCCC1	-13	-1	5	0	-5	-0.63	·
Cn1c(N)c(N2CCN(c3ccccc3)CC2)c(=O)[nH]c1=O	0	0	7	0	0	-0.2	·
CSc1ccc(NC(=O)c2cccnc2)cc1C#N	25	2	10	1	1	-0.0092	·
O=C(O)CCCCCCNS(=O)(=O)c1ccccc1	2	0	·	0	0	-0.25	·
COc1ccccc1S(=O)(=O)Cc1ccc(C(=O)NC2CCCCC2)o1	11	0	·	0	1	·	0.083
C=C(C)CN(CC)c1nc(N)c(C#N)c(CC#N)c1C#N	7	0	·	-1	0	-2.6*	0.055*
C#CC[N+]1(CC#Cc2ccccc2)CCOCC1	3	0	·	0	0	·	·
Cc1ccc(S(=O)(=O)N2CCOCC2)cc1C(=O)c1nccn1C	4	0	18	1	2	-0.23	·
Cc1c(NC(=O)/C(C#N)=C/C2CC=CCC2)c(=O)n(-c2ccccc2)n1C (centres undefined)	1	1	·	0	0	-5*	0.043*
Cc1ccc(-c2nc(CSCC(=O)N3CCN(c4ccccn4)CC3)c(C)o2)cc1	1	6	·	3	0	·	·
O=c1c(/C=N/Nc2ccccc2)c(Sc2nnnn2-c2ccccc2)nc2ccccn12	8	0	·	1	5	-3.7*	0.04*
Cc1cc(C)nc(N/N=C/c2ccccc2)n1	1	1	·	0	0	-2.4	·
CC(NC(=O)/C(C#N)=C/c1cccs1)c1ccccc1 (centres undefined)	5	2	2	1	0	-4.6*	0.054*
CC(=O)N1CC=C2C(C#N)=C(N)C(C#N)(C#N)C(CCc3ccccc3)C2C1 (centres undefined)	19	-1	·	0	1	-2.7*	0.062*
COc1ccc(C(=O)CCC(=O)O)c(C)c1	0	-1	·	0	0	4.3*	0.083
COc1cc(-c2cc(-c3ccc(O)cc3)nc(N)c2C#N)ccc1O	0	-2	4	-2	0	4.2*	0.089
Cc1ccc(NC(=O)CN2CCCCCC2)cc1[N+](=O)[O-]	-1	-1	-3	-1	0	-0.28	·
CCOP(=O)(OCC)C(NC(=O)c1cc([N+](=O)[O-])cc([N+](=O)[O-])c1)C(F)(F)F (centres undefined)	0	2	5	0	0	·	·
CC1(C)CC(=O)C(C=Nc2cccnc2/N=C/C2=C(O)CC(C)(C)CC2=O)=C(O)C1	-1	2	4	2	0	0.89	·
CCOc1ccc(N2CC(=O)N/C2=N\c2nc(C)cc(C)n2)cc1	8	0	·	0	1	·	0.077
